As a reminder, the inhibition is the drop in the measured response relative to a control, in per cent. A high value points to a response far below the control.

In brackets after ≈: the same amount, converted by molar mass.

The nature of assay [1]: microbe, parasite or virus in culture. The note with it: Enterobacter cloacae, ATCC 13047, 20 h.
Assay [2] relates to Staphylococcus aureus. The experiment in a line: microbe, parasite or virus in culture. The note with it: ATCC 29213, 20 h.
The test system of assay [3] is Staphylococcus aureus. The experiment in a line: Antimicrobial activity against CA-methicillin-resistant Staphylococcus aureus W48 ST217 incubated for 20 hrs by microdilution method. The note with it: W48 ST217, 20 h. For orientation: Broth dilution looks for growth in wells or tubes with falling amounts of substance.
For assay [4], the system named is Enterococcus faecium. The experiment in a line: Antimicrobial activity against Enterococcus faecium ATCC 19433 incubated for 20 hrs by microdilution method. It counts as functional. The note with it: ATCC 19433, 20 h. An outline of the steps:
(§1)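 Broth microdilution MIC testing done following CLSI guidelines.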

The subject of assay [5] is Streptococcus agalactiae. Nature of the assay: Antimicrobial activity against Streptococcus agalactiae ATCC 12386 incubated for 20 hrs by microdilution method. It counts as functional. The note with it: ATCC 12386, 20 h. An outline of the steps: as §1
Assay [6] has as its system Staphylococcus aureus. The experiment in a line: Antimicrobial activity against Staphylococcus aureus ATCC BAA43 incubated for 20 hrs by microdilution method. It counts as functional. The note with it: ATCC BAA43, 20 h. An outline of the steps:
(§2)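 MIC determined by microdilution following Clinical & Laboratory Standards Institute (CLSI) guidelines, read in µg/mL, against a panel of hospital- and community-acquired MRSA strains.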

A short description of assay [7]: Antimicrobial activity against Staphylococcus saprophyticus ATCC 15305 incubated for 20 hrs by microdilution method. It counts as functional, Staphylococcus saprophyticus subsp. saprophyticus. The note with it: ATCC 15305, 20 h. An outline of the steps: as §1
Assay [8] has as its system Pseudomonas aeruginosa. The experiment in a line: Antimicrobial activity against Pseudomonas aeruginosa ATCC 27853 incubated for 20 hrs by microdilution method. It counts as functional. The note with it: ATCC 27853, 20 h. An outline of the steps: as §1
Assay [9] deals with Staphylococcus aureus. Nature of the assay: Antimicrobial activity against CA-methicillin-resistant Staphylococcus aureus W46 ST59 incubated for 20 hrs by microdilution method. The note with it: W46 ST59, 20 h.
In assay [10] the test system is Staphylococcus aureus. The experiment in a line: Antimicrobial activity against Staphylococcus aureus USA300/ST8 incubated for 20 hrs by microdilution method. The conditions noted are these: USA300 ST8, 20 h.
The subject of assay [11] is Staphylococcus aureus. The experiment in a line: Antimicrobial activity against Staphylococcus aureus HA W235 ST5 incubated for 20 hrs by microdilution method. It counts as functional. The note with it: HA W235 ST5, 20 h. The procedure, abridged: as §2
Assay [12] concerns Staphylococcus aureus. The experiment in a line: Antimicrobial activity against Staphylococcus aureus HA W231 ST45 incubated for 20 hrs by microdilution method. It counts as functional. The note with it: HA W231 ST45, 20 h. The procedure, abridged: as §2
In assay [13] the test system is Staphylococcus aureus. The experiment in a line: microbe, parasite or virus in culture. The note with it: ATCC 25923, 20 h.
Assay [14] deals with Staphylococcus aureus. The experiment in a line: Antimicrobial activity against Staphylococcus aureus ST239 incubated for 20 hrs by microdilution method. It counts as functional. The conditions noted are these: CN79, 20 h. An outline of the steps: as §2
Assay [15] deals with Enterococcus casseliflavus. Nature of the assay: Antimicrobial activity against Enterococcus casseliflavus ATCC 25788 incubated for 20 hrs by microdilution method. It counts as functional. The note with it: ATCC 25788, 20 h. An outline of the steps:
as §1

The test system of assay [16] is Streptococcus pneumoniae. Nature of the assay: Antimicrobial activity against Streptococcus pneumoniae ATCC 49619 incubated for 20 hrs by microdilution method. The conditions noted are these: ATCC 49619, 20 h. It counts as functional. An outline of the steps:
as §1

The subject of assay [17] is Streptococcus pyogenes. Nature of the assay: Antimicrobial activity against Streptococcus pyogenes ATCC 19615 incubated for 20 hrs by microdilution method. It counts as functional. The note with it: ATCC 19615, 20 h. An outline of the steps: as §1
Assay [18] has as its system Staphylococcus aureus. The experiment in a line: Antimicrobial activity against CA-methicillin-resistant Staphylococcus aureus W47 ST30 incubated for 20 hrs by microdilution method. It counts as functional. The note with it: W47 ST30, 20 h. An outline of the steps: as §2
Assay [19] concerns Staphylococcus aureus. Nature of the assay: Antimicrobial activity against Staphylococcus aureus ATCC BAA44 incubated for 20 hrs by microdilution method. It counts as functional. The conditions noted are these: ATCC BAA44, 20 h. An outline of the steps: as §2
Assay [20] concerns Staphylococcus aureus. Nature of the assay: Antimicrobial activity against Staphylococcus aureus ST22 11B086169 incubated for 20 hrs by microdilution method. The note with it: ST22 11B086169, 20 h. It counts as functional. An outline of the steps: as §2
Assay [21] deals with Acinetobacter baumannii. The experiment in a line: Antimicrobial activity against Acinetobacter baumannii ATCC 19606 incubated for 20 hrs by microdilution method. It counts as functional. The note with it: ATCC 19606 = CIP 70.34 = JCM 6841, 20 h. An outline of the steps:
as §1

The subject of assay [22] is Staphylococcus epidermidis. The experiment in a line: Antimicrobial activity against Staphylococcus epidermidis ATCC 12228 incubated for 20 hrs by microdilution method. It counts as functional. The conditions noted are these: ATCC 12228, 20 h. An outline of the steps: as §1
In assay [23] the test system is Staphylococcus aureus. Nature of the assay: Antimicrobial activity against CA-methicillin-resistant Staphylococcus aureus W45 ST59 incubated for 20 hrs by microdilution method. The note with it: W45 ST59, 20 h.
For assay [24], the system named is Staphylococcus aureus. The experiment in a line: Antimicrobial activity against CA-methicillin-resistant Staphylococcus aureus W4 ST338 incubated for 20 hrs by microdilution method. It counts as functional. The note with it: W4 ST338, 20 h. The procedure, abridged: as §2
In assay [25] the test system is Bacillus subtilis. Nature of the assay: Inhibition of N-terminal LgBiT-fused Bacillus subtilis NusB expressed in Escherichia coli BL21(DE3)pLysS interaction with C- terminal SmBiT-fused Bacillus subtilis NusE expressed in Escherichia coli BL21(DE3)pLysS at 100 uM preincubated for 10 mins followed by NusE addition and measured after 10 mins by nano-glo luciferase assay relative to control. An outline of the steps: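 NusB and NusE were mixed 1:1 at 1 µM in PBS, with compound at 100 µM. The read-out was percent inhibition of the NusB-NusE interaction.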

As for `Cc1onc(-c2ccccc2)c1C(=O)N[C@@H]1C(=O)N2[C@@H]1SC(C)(C)[C@@H]2C(=O)O` [OXACILLIN], the MIC is above 256 µg/mL in [1]; 0.25 µg/mL (≈ 0.623 µM) in [2]; 64 µg/mL (≈ 159 µM) in [3]; 16 µg/mL (≈ 39.9 µM) in assay [4]; 0.5 µg/mL (≈ 1.25 µM) in assay [5]; above 256 µg/mL in assay [6]. In addition, the MIC in assay [7] is 1 µg/mL (≈ 2.49 µM); in [8] it was above 256 µg/mL; in assay [9], 8 µg/mL (≈ 19.9 µM); in assay [10] it was 32 µg/mL (≈ 79.7 µM); in assay [11], above 256 µg/mL; in assay [12], 4 µg/mL (≈ 9.96 µM). The MIC was 0.5 to 1 µg/mL (≈ 1.25 to 2.49 µM) in [13]; above 256 µg/mL in [14]; 32 µg/mL (≈ 79.7 µM) in [15]; 2 µg/mL (≈ 4.98 µM) in assay [16]; 0.0625 µg/mL (≈ 0.156 µM) in assay [17]; 4 µg/mL (≈ 9.96 µM) in assay [18]. Also, the MIC in assay [19] was above 256 µg/mL; in assay [20] it was 64 µg/mL (≈ 159 µM); in assay [21] it was above 256 µg/mL; in assay [22] it was 0.25 µg/mL (≈ 0.623 µM); in [23], 8 µg/mL (≈ 19.9 µM); in [24] it was 0.5 µg/mL (≈ 1.25 µM).

Regarding `CN[C@H](CC(C)C)C(=O)N[C@H]1C(=O)N[C@@H](CC(N)=O)C(=O)N[C@H]2C(=O)N[C@H]3C(=O)N[C@H](C(=O)N[C@H](C(=O)O)c4cc(O)cc(O)c4-c4cc3ccc4O)[C@H](O)c3ccc(c(Cl)c3)Oc3cc2cc(c3O[C@@H]2O[C@H](CO)[C@@H](O)[C@H](O)[C@H]2O[C@H]2C[C@](C)(N)[C@H](O)[C@H](C)O2)Oc2ccc(cc2Cl)[C@H]1O` [VANCOMYCIN], the MIC in assay [1] was above 256 µg/mL; in [5], 0.5 µg/mL (≈ 0.345 µM); in [7] it was 1 µg/mL (≈ 0.69 µM); in [8], above 256 µg/mL; in assay [13], 1 to 2 µg/mL (≈ 0.69 to 1.38 µM); in [15], 4 µg/mL (≈ 2.76 µM). Further, the values for the MIC in assay [16] and in assay [21] were 0.5 µg/mL (≈ 0.345 µM) and above 256 µg/mL, respectively.

Take `O=C(O)c1cn(C2CC2)c2cc(N3CCNCC3)c(F)cc2c1=O` [CIPROFLOXACIN]: the MIC in [2] is 0.5 to 1 µg/mL (≈ 1.51 to 3.02 µM); in assay [3], 4 µg/mL (≈ 12.1 µM); in assay [4], 4 µg/mL (≈ 12.1 µM); in assay [5], 4 µg/mL (≈ 12.1 µM); in assay [6], 2 µg/mL (≈ 6.04 µM); in assay [7] it was 0.5 µg/mL (≈ 1.51 µM). Also, the MIC in assay [9] is 0.25 µg/mL (≈ 0.754 µM); in assay [10], 4 µg/mL (≈ 12.1 µM); in [11], 4 µg/mL (≈ 12.1 µM); in assay [12], 2 µg/mL (≈ 6.04 µM); in [13] it was 0.5 to 1 µg/mL (≈ 1.51 to 3.02 µM); in [14], 4 µg/mL (≈ 12.1 µM). Further, the MIC in assay [15] was 4 µg/mL (≈ 12.1 µM); in assay [17], 0.5 µg/mL (≈ 1.51 µM); in assay [18], 0.5 µg/mL (≈ 1.51 µM); in assay [19], 4 µg/mL (≈ 12.1 µM); in [20], 4 µg/mL (≈ 12.1 µM); in [21], 2 µg/mL (≈ 6.04 µM). The values for the MIC in assay [22], in assay [23] and in [24] were 0.0625 µg/mL (≈ 0.189 µM), 0.25 µg/mL (≈ 0.754 µM) and 0.5 µg/mL (≈ 1.51 µM), respectively.

As to `C#Cc1cccc(/N=C/c2cc(CC#N)ccc2O)c1`, the MIC in assay [1] is above 256 µg/mL; in [2] it was above 256 µg/mL; in [4], above 256 µg/mL; in assay [8] it was above 256 µg/mL; in [13], 256 µg/mL (≈ 983 µM); in assay [16], above 256 µg/mL. Besides, the MIC in assay [21] was determined as 64 µg/mL (≈ 246 µM). In assay [25], this compound registered an inhibition of 49.9%.

Take `O=[N+]([O-])c1ccc(O)c(/C=N/c2ccc(Cl)cc2)c1`: the MIC was above 256 µg/mL in [1]; 32 µg/mL (≈ 116 µM) in assay [2]; 256 µg/mL (≈ 925 µM) in assay [4]; above 256 µg/mL in [8]; 8 µg/mL (≈ 28.9 µM) in [13]; 64 µg/mL (≈ 231 µM) in assay [16]. The same compound had an MIC in assay [21] above 256 µg/mL. For the same compound, the inhibition in assay [25] worked out at 50%.

For `O=[N+]([O-])c1ccc(O)c(/C=N/c2ccccc2C(F)(F)F)c1`, the MIC in assay [1] was above 256 µg/mL; in assay [2] it was 16 µg/mL (≈ 51.6 µM); in assay [4], 256 µg/mL (≈ 825 µM); in assay [8], above 256 µg/mL; in assay [13], 8 µg/mL (≈ 25.8 µM); in assay [16], 32 µg/mL (≈ 103 µM). The compound further returned an MIC in assay [21] above 256 µg/mL. In addition, the inhibition in assay [25] was found to be 53.1%.

On to `O=[N+]([O-])c1ccc(O)c(/C=N/c2ccc(O)cc2)c1`, for which the MIC in [1] is above 256 µg/mL; in [2] it was 8 µg/mL (≈ 31 µM); in assay [4], above 256 µg/mL; in assay [8], above 256 µg/mL; in assay [13] it was 4 µg/mL (≈ 15.5 µM); in assay [16] it was 64 µg/mL (≈ 248 µM). In addition, the MIC in assay [21] was above 256 µg/mL. Also, the inhibition in assay [25] is 89.1%.

With `CC(C)(C)c1ccc(/N=C/c2cc([N+](=O)[O-])ccc2O)cc1`, the MIC in [1] is above 256 µg/mL; in assay [2], 32 µg/mL (≈ 107 µM); in assay [4], above 256 µg/mL; in [8] it was above 256 µg/mL; in assay [13], 4 µg/mL (≈ 13.4 µM); in [16], 128 µg/mL (≈ 429 µM). The MIC in [21] was above 256 µg/mL. In addition, the inhibition in [25] was 38.8%.

The values are drawn from ChEMBL document CHEMBL4364256, “Design, synthesis and biological evaluation of antimicrobial diarylimine and -amine compounds targeting the interaction between the bacterial NusB and NusE proteins” (Eur J Med Chem, 2019).
